{"data": "Experimental data gathered from unrelated publications", "note": "Each line is one published result; the experiments were not run side by side."}
{"SMILES": "Cc1cccc2c(C(c3ccc(/C=C/C(=O)O)s3)c3c[nH]c4c(C)cccc34)c[nH]c12", "target or system": "KG-1", "test": "cell growth or viability", "conditions": "5 µM, 48 h", "measurement": "inhibition", "value": "1%"}
{"SMILES": "Clc1ccccc1C(c1ccccc1)(c1ccccc1)n1ccnc1", "target or system": "Aspergillus flavus", "test": "microbial growth, disc diffusion", "conditions": "20000 µg/mL", "measurement": "inhibition zone", "value": "24 mm"}
{"SMILES": "COc1ccc(-c2ccc(-c3ccc(C(=N)N)nc3)s2)cc1", "target or system": "Malme-3M", "test": "cell growth or viability, SRB", "measurement": "GI50", "value": "1840 nM"}
{"SMILES": "C[C@@H]1[C@H](O)[C@@H](C)/C=C/C=C/C=C/C=C/C=C/C=C/C=C/[C@H](O[C@@H]2O[C@H](C)[C@@H](O)[C@H](N)[C@@H]2O)C[C@@H]2O[C@](O)(C[C@@H](O)C[C@@H](O)[C@H](O)CC[C@@H](O)C[C@@H](O)CC(=O)O[C@H]1C)C[C@H](O)[C@H]2C(=O)O", "target or system": "Leishmania panamensis", "test": "parasite growth", "conditions": "24 h, promastigote", "measurement": "IC50", "value": "100 nM"}
{"SMILES": "OC(CN1CCOCC1)(Cn1cncn1)c1ccc(F)cc1F (stereo not shown)", "target or system": "Aspergillus flavus", "test": "microbial growth, broth dilution", "conditions": "48 h", "measurement": "MIC", "value": "7.8 µg/mL"}
{"SMILES": "COc1ccc(-c2c(-c3ccc(C#N)c(F)c3)nc(N3CCC(N)CC3)n(C)c2=O)cc1F", "target or system": "MOLM-13", "test": "cell growth or viability, resazurin", "conditions": "96 h", "measurement": "EC50", "value": "0.96 nM"}
{"SMILES": "O=C1NN=C(N=Cc2ccccc2O)C1=NNn1c(-c2ccccc2)nc2ccccc2c1=O", "target or system": "Staphylococcus", "test": "microbial growth, broth dilution", "conditions": "24 h", "measurement": "MIC", "value": "111 µM"}
{"SMILES": "O=C(O)C(c1c[nH]c2ccccc12)c1c[nH]c2ccccc12", "target or system": "KG-1", "test": "cell growth or viability", "conditions": "20 µM, 48 h", "measurement": "inhibition", "value": "23%"}
{"SMILES": "CC(=O)NCN1N=C(C)C(=NNn2c(-c3ccccc3)nc3ccccc3c2=O)C1=O", "target or system": "Staphylococcus", "test": "microbial growth, broth dilution", "conditions": "24 h", "measurement": "MIC", "value": "120 µM"}
{"SMILES": "O=c1[nH]cc(F)c(=O)[nH]1", "target or system": "NRK-52E", "test": "cell growth or viability, MTT", "conditions": "24 h", "measurement": "IC50", "value": "46700 nM"}
